Results from ChEMBL document CHEMBL1150832, “Phenylnaphthalene compounds from the subterranean part of Vitex rotundifolia and their antibacterial activity against methicillin-resistant Staphylococcus aureus” (2001).
In brackets after ≈: the same amount, converted by molar mass. Activity calls are given as the source filed them. The calls are words filed in the database; no cut-off is given here.

Columns and labels:
Staphylococcus aureus [1] = assay: Antimicrobial activity against methicillin-sensitive Staphylococcus aureus ATCC 6538 at 100 ug after 20 hrs by agar plate diffusion assay; assay type: functional, organism-based
Outline: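 Agar disk diffusion. Cells were grown on Mueller-Hinton agar at 37 °C for 24 h, resuspended in Mueller-Hinton broth to 108 CFU/mL and incubated again. They were then diluted to 105 CFU/mL and used to inoculate Mueller-Hinton agar plates. 6 mm disks loaded with 100 µg compound were placed on the plates and incubated 20 h at 37 °C. Inhibition zones >10 mm were scored positive.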

Staphylococcus aureus [2] = assay: Antimicrobial activity against methicillin-resistant Staphylococcus aureus 0020 after 20 hrs by serial twofold dilution method; assay type: functional; details: Staphylococcus aureus, 0020, 20 h
Outline: (§1)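 Agar dilution MIC on Mueller-Hinton agar, following the Japanese Society for Antimicrobial Chemotherapy (1981) method. MRSA clinical isolates from Tokushima University Hospital were grown on Mueller-Hinton agar at 37 °C for 24 h, then resuspended in Mueller-Hinton broth. Suspensions of 1 × 10^6 CFU/mL were spotted with a replicating device. Plates were read after 20 h at 37 °C.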

Staphylococcus aureus [3] = assay: Antimicrobial activity against methicillin-resistant Staphylococcus aureus 0021 after 20 hrs by serial twofold dilution method; assay type: functional; details: Staphylococcus aureus, 0021, 20 h; outline: as §1
Staphylococcus aureus [4] = assay: Antimicrobial activity against methicillin-resistant Staphylococcus aureus 0012 after 20 hrs by serial twofold dilution method; assay type: functional; details: Staphylococcus aureus, 0012, 20 h; outline: as §1
Staphylococcus aureus [5] = assay: Antimicrobial activity against methicillin-resistant Staphylococcus aureus 0009 at 100 ug after 20 hrs by agar plate diffusion assay; assay type: functional, organism-based
Outline: (§2)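 Disk diffusion against MRSA clinical isolates from Tokushima University Hospital. Cells were grown on Mueller-Hinton agar at 37 °C for 24 h, resuspended in Mueller-Hinton broth, and diluted to 10^5 CFU/mL to seed Mueller-Hinton agar plates. 6 mm disks loaded with 100 µg compound were incubated 20 h at 37 °C. Inhibition zones over 10 mm in diameter were scored positive.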

Staphylococcus aureus [6] = assay: Antimicrobial activity against methicillin-resistant Staphylococcus aureus 0016 after 20 hrs by serial twofold dilution method; assay type: functional; details: Staphylococcus aureus, 0016, 20 h; outline: as §1
Staphylococcus aureus [7] = assay: Antimicrobial activity against methicillin-resistant Staphylococcus aureus 0008 at 100 ug after 20 hrs by agar plate diffusion assay; assay type: functional, organism-based; outline: as §2
Staphylococcus aureus [8] = assay: Antimicrobial activity against methicillin-resistant Staphylococcus aureus 0022 after 20 hrs by serial twofold dilution method; assay type: functional; details: Staphylococcus aureus, 0022, 20 h; outline: as §1
Staphylococcus aureus [9] = assay: Antimicrobial activity against methicillin-resistant Staphylococcus aureus 0013 at 100 ug after 20 hrs by agar plate diffusion assay; assay type: functional, organism-based; outline: as §2
Staphylococcus aureus [10] = assay: Antimicrobial activity against methicillin-resistant Staphylococcus aureus 0001 after 20 hrs by serial twofold dilution method; assay type: functional; details: Staphylococcus aureus, 0001, 20 h; outline: as §1
Staphylococcus aureus [11] = assay: Antimicrobial activity against methicillin-resistant Staphylococcus aureus 0009 after 20 hrs by serial twofold dilution method; assay type: functional; details: Staphylococcus aureus, 0009, 20 h; outline: as §1
Staphylococcus aureus [12] = assay: Antimicrobial activity against methicillin-resistant Staphylococcus aureus 0019 at 100 ug after 20 hrs by agar plate diffusion assay; assay type: functional, organism-based; outline: as §2
Staphylococcus aureus [13] = assay: Antimicrobial activity against methicillin-resistant Staphylococcus aureus 0021 at 100 ug after 20 hrs by agar plate diffusion assay; assay type: functional, organism-based; outline: as §2
Staphylococcus aureus [14] = assay: Antimicrobial activity against methicillin-resistant Staphylococcus aureus 0007 after 20 hrs by serial twofold dilution method; assay type: functional; details: Staphylococcus aureus, 0007, 20 h; outline: as §1
Staphylococcus aureus [15] = assay: Antimicrobial activity against methicillin-resistant Staphylococcus aureus 0008 after 20 hrs by serial twofold dilution method; assay type: functional; details: Staphylococcus aureus, 0008, 20 h; outline: as §1
Staphylococcus aureus [16] = assay: Antimicrobial activity against methicillin-resistant Staphylococcus aureus 0012 at 100 ug after 20 hrs by agar plate diffusion assay; assay type: functional, organism-based; outline: as §2
Staphylococcus aureus [17] = assay: Antimicrobial activity against methicillin-resistant Staphylococcus aureus 0002 after 20 hrs by serial twofold dilution method; assay type: functional; details: Staphylococcus aureus, 0002, 20 h; outline: as §1
Staphylococcus aureus [18] = assay: Antimicrobial activity against methicillin-resistant Staphylococcus aureus 0017 after 20 hrs by serial twofold dilution method; assay type: functional; details: Staphylococcus aureus, 0017, 20 h; outline: as §1
Staphylococcus aureus [19] = assay: Antimicrobial activity against methicillin-resistant Staphylococcus aureus 0001 at 100 ug after 20 hrs by agar plate diffusion assay; assay type: functional, organism-based; outline: as §2
Staphylococcus aureus [20] = assay: Antimicrobial activity against methicillin-resistant Staphylococcus aureus 0006 after 20 hrs by serial twofold dilution method; assay type: functional; details: Staphylococcus aureus, 0006, 20 h; outline: as §1
Staphylococcus aureus [21] = assay: Antimicrobial activity against methicillin-resistant Staphylococcus aureus 0004 at 100 ug after 20 hrs by agar plate diffusion assay; assay type: functional, organism-based; outline: as §2
Staphylococcus aureus [22] = assay: Antimicrobial activity against methicillin-resistant Staphylococcus aureus 0019 after 20 hrs by serial twofold dilution method; assay type: functional; details: Staphylococcus aureus, 0019, 20 h; outline: as §1
Staphylococcus aureus [23] = assay: Antimicrobial activity against methicillin-resistant Staphylococcus aureus 0005 after 20 hrs by serial twofold dilution method; assay type: functional; details: Staphylococcus aureus, 0005, 20 h; outline: as §1
Staphylococcus aureus [24] = assay: Antimicrobial activity against methicillin-resistant Staphylococcus aureus 0013 after 20 hrs by serial twofold dilution method; assay type: functional; details: Staphylococcus aureus, 0013, 20 h; outline: as §1
Staphylococcus aureus [25] = assay: Antimicrobial activity against methicillin-resistant Staphylococcus aureus 0003 after 20 hrs by serial twofold dilution method; assay type: functional; details: Staphylococcus aureus, 0003, 20 h; outline: as §1
Staphylococcus aureus [26] = assay: Antimicrobial activity against methicillin-resistant Staphylococcus aureus 0004 after 20 hrs by serial twofold dilution method; assay type: functional; details: Staphylococcus aureus, 0004, 20 h; outline: as §1
Staphylococcus aureus [27] = assay: Antimicrobial activity against methicillin-resistant Staphylococcus aureus 0018 at 100 ug after 20 hrs by agar plate diffusion assay; assay type: functional, organism-based; outline: as §2
Staphylococcus aureus [28] = assay: Antimicrobial activity against methicillin-resistant Staphylococcus aureus 0022 at 100 ug after 20 hrs by agar plate diffusion assay; assay type: functional, organism-based; outline: as §2
Staphylococcus aureus [29] = assay: Antimicrobial activity against methicillin-resistant Staphylococcus aureus 0016 at 100 ug after 20 hrs by agar plate diffusion assay; assay type: functional, organism-based; outline: as §2
Staphylococcus aureus [30] = assay: Antimicrobial activity against methicillin-resistant Staphylococcus aureus 0020 at 100 ug after 20 hrs by agar plate diffusion assay; assay type: functional, organism-based; outline: as §2
Staphylococcus aureus [31] = assay: Antimicrobial activity against methicillin-resistant Staphylococcus aureus 0007 at 100 ug after 20 hrs by agar plate diffusion assay; assay type: functional, organism-based; outline: as §2
Staphylococcus aureus [32] = assay: Antimicrobial activity against methicillin-resistant Staphylococcus aureus 0005 at 100 ug after 20 hrs by agar plate diffusion assay; assay type: functional, organism-based; outline: as §2
Staphylococcus aureus [33] = assay: Antimicrobial activity against methicillin-resistant Staphylococcus aureus 0006 at 100 ug after 20 hrs by agar plate diffusion assay; assay type: functional, organism-based; outline: as §2
Staphylococcus aureus [34] = assay: Antimicrobial activity against methicillin-resistant Staphylococcus aureus 0017 at 100 ug after 20 hrs by agar plate diffusion assay; assay type: functional, organism-based; outline: as §2
Staphylococcus aureus [35] = assay: Antimicrobial activity against methicillin-resistant Staphylococcus aureus 0002 at 100 ug after 20 hrs by agar plate diffusion assay; assay type: functional, organism-based; outline: as §2
Staphylococcus aureus [36] = assay: Antimicrobial activity against methicillin-resistant Staphylococcus aureus 0003 at 100 ug after 20 hrs by agar plate diffusion assay; assay type: functional, organism-based; outline: as §2
Staphylococcus aureus [37] = assay: Antimicrobial activity against methicillin-resistant Staphylococcus aureus 0018 after 20 hrs by serial twofold dilution method; assay type: functional; details: Staphylococcus aureus, 0018, 20 h; outline: as §1

Structure (SMILES) | Activity (Staphylococcus aureus [1]) | MIC (Staphylococcus aureus [2]) | MIC (Staphylococcus aureus [3]) | MIC (Staphylococcus aureus [4]) | Activity (Staphylococcus aureus [5]) | MIC (Staphylococcus aureus [6]) | MIC (Staphylococcus aureus [8]) | MIC (Staphylococcus aureus [10]) | MIC (Staphylococcus aureus [11]) | MIC (Staphylococcus aureus [14]) | MIC (Staphylococcus aureus [15]) | MIC (Staphylococcus aureus [17]) | MIC (Staphylococcus aureus [18]) | MIC (Staphylococcus aureus [20]) | MIC (Staphylococcus aureus [22]) | MIC (Staphylococcus aureus [23]) | MIC (Staphylococcus aureus [24]) | MIC (Staphylococcus aureus [25]) | MIC (Staphylococcus aureus [26]) | MIC (Staphylococcus aureus [37]) | other results
COc1ccc(-c2cc(C=O)cc3ccc(O)c(OC)c23)cc1OC | inactive |  |  |  |  |  |  |  |  |  |  |  |  |  |  |  |  |  |  |  | 
COc1cc(-c2c3c(cc4cc(OC)c(O)cc24)C(=O)OC3)ccc1O [DETETRAHYDROCONIDENDRIN] | inactive | 4 µg/mL (≈ 11.4 µM) | > 64 µg/mL | > 64 µg/mL | Active | 16 µg/mL (≈ 45.4 µM) | > 64 µg/mL | > 64 µg/mL | > 64 µg/mL | 16 µg/mL (≈ 45.4 µM) | 8 µg/mL (≈ 22.7 µM) | 8 µg/mL (≈ 22.7 µM) | > 64 µg/mL | 8 µg/mL (≈ 22.7 µM) | > 64 µg/mL | 8 µg/mL (≈ 22.7 µM) | > 64 µg/mL | 8 µg/mL (≈ 22.7 µM) | > 64 µg/mL | > 64 µg/mL | Activity (Staphylococcus aureus [7]): Active; Activity (Staphylococcus aureus [9]): Active; Activity (Staphylococcus aureus [12]): Active; Activity (Staphylococcus aureus [13]): Active; Activity (Staphylococcus aureus [16]): Active; Activity (Staphylococcus aureus [19]): Active; Activity (Staphylococcus aureus [21]): Active; Activity (Staphylococcus aureus [27]): Active; Activity (Staphylococcus aureus [28]): Active; Activity (Staphylococcus aureus [29]): Active; Activity (Staphylococcus aureus [30]): Active; Activity (Staphylococcus aureus [31]): Active; Activity (Staphylococcus aureus [32]): Active; Activity (Staphylococcus aureus [33]): Active; Activity (Staphylococcus aureus [34]): Active; Activity (Staphylococcus aureus [35]): Active; Activity (Staphylococcus aureus [36]): Active
COc1cc2c(cc1OC)C(O)c1c(C=O)cc3ccc(O)c(OC)c3c1-2 (stereo unspecified) [VITROFOLAL C] | inactive | 64 µg/mL (≈ 175 µM) | > 64 µg/mL | > 64 µg/mL | Active | 64 µg/mL (≈ 175 µM) | > 64 µg/mL | > 64 µg/mL | > 64 µg/mL | 64 µg/mL (≈ 175 µM) | 64 µg/mL (≈ 175 µM) | 64 µg/mL (≈ 175 µM) | > 64 µg/mL | 64 µg/mL (≈ 175 µM) | > 64 µg/mL | 64 µg/mL (≈ 175 µM) | > 64 µg/mL | > 64 µg/mL | > 64 µg/mL | > 64 µg/mL | Activity (Staphylococcus aureus [7]): Active; Activity (Staphylococcus aureus [9]): Active; Activity (Staphylococcus aureus [12]): Active; Activity (Staphylococcus aureus [13]): Active; Activity (Staphylococcus aureus [16]): Active; Activity (Staphylococcus aureus [19]): Active; Activity (Staphylococcus aureus [21]): Active; Activity (Staphylococcus aureus [27]): Active; Activity (Staphylococcus aureus [28]): Active; Activity (Staphylococcus aureus [29]): Active; Activity (Staphylococcus aureus [30]): Active; Activity (Staphylococcus aureus [31]): Active; Activity (Staphylococcus aureus [32]): Active; Activity (Staphylococcus aureus [33]): Active; Activity (Staphylococcus aureus [34]): Active; Activity (Staphylococcus aureus [35]): Active; Activity (Staphylococcus aureus [36]): Active
COc1cc2c(cc1OC)-c1c(c(C=O)cc3ccc(O)c(OC)c13)C2=O [VITROFOLAL D] | inactive | 16 µg/mL (≈ 43.9 µM) | > 64 µg/mL | > 64 µg/mL | Active | 16 µg/mL (≈ 43.9 µM) | > 64 µg/mL | > 64 µg/mL | > 64 µg/mL | 16 µg/mL (≈ 43.9 µM) | 16 µg/mL (≈ 43.9 µM) | 16 µg/mL (≈ 43.9 µM) | > 64 µg/mL | 16 µg/mL (≈ 43.9 µM) | > 64 µg/mL | 16 µg/mL (≈ 43.9 µM) | > 64 µg/mL | 32 µg/mL (≈ 87.8 µM) | > 64 µg/mL | > 64 µg/mL | Activity (Staphylococcus aureus [7]): Active; Activity (Staphylococcus aureus [9]): Active; Activity (Staphylococcus aureus [12]): Active; Activity (Staphylococcus aureus [13]): Active; Activity (Staphylococcus aureus [16]): Active; Activity (Staphylococcus aureus [19]): Active; Activity (Staphylococcus aureus [21]): Active; Activity (Staphylococcus aureus [27]): Active; Activity (Staphylococcus aureus [28]): Active; Activity (Staphylococcus aureus [29]): Active; Activity (Staphylococcus aureus [30]): Active; Activity (Staphylococcus aureus [31]): Active; Activity (Staphylococcus aureus [32]): Active; Activity (Staphylococcus aureus [33]): Active; Activity (Staphylococcus aureus [34]): Active; Activity (Staphylococcus aureus [35]): Active; Activity (Staphylococcus aureus [36]): Active
COc1cc(-c2cc(C=O)cc3cc(OC)c(O)cc23)ccc1O [VITROFOLAL E] | inactive | 64 µg/mL (≈ 197 µM) | > 64 µg/mL | > 64 µg/mL |  | > 64 µg/mL | > 64 µg/mL | > 64 µg/mL | > 64 µg/mL | > 64 µg/mL | > 64 µg/mL | > 64 µg/mL | > 64 µg/mL | > 64 µg/mL | > 64 µg/mL | > 64 µg/mL | > 64 µg/mL | > 64 µg/mL | > 64 µg/mL | > 64 µg/mL | 
